In ChEMBL document CHEMBL3120111, “Bilirubin and related tetrapyrroles inhibit food-borne mutagenesis: a mechanism for antigenotoxic action against a model epoxide” (J Nat Prod, 2013):
Active and inactive are the calls of the source. The calls are words filed in the database; no cut-off is given here.

Legend:
Salmonella typhimurium [1] = assay: Antimutagenic activity against PhIP-induced Salmonella typhimurium TA98 mutagenesis preincubated at 0.01 to 10 umol/plate for 25 mins by Ames test in presence of S9 liver homogenate relative to control; type: functional, organism-based; conditions: Salmonella enterica subsp. enterica serovar Typhimurium, Liver S9 fraction
Salmonella typhimurium [2] = assay: Antimutagenic activity against PhIP-induced Salmonella typhimurium TA98 mutagenesis preincubated at 0.5 umol/plate for 25 mins by Ames test in presence of S9 liver homogenate relative to control; type: functional, organism-based; conditions: Salmonella enterica subsp. enterica serovar Typhimurium, Liver S9 fraction
How it was run: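 IP0.5 is the percent inhibition of PhIP-positive-control revertants (0.1×10^-7 mol/plate PhIP, TA98, with S9) at 0.5 µmol/plate tetrapyrrole. It was derived from dose-response data in the 25 min preincubation plate assay, with 48 h incubation at 37 °C. Three positive-control plates and six solvent-control plates per test.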

Salmonella typhimurium [3] = assay: Antimutagenic activity against PhIP-induced Salmonella typhimurium TA98 mutagenesis assessed as reduction in His+ revertants after 48 hrs by microscopy in presence of S9 liver homogenate; type: functional, organism-based; conditions: Salmonella enterica subsp. enterica serovar Typhimurium, Liver S9 fraction
How it was run: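 Ames preincubation in TA98 with rat liver S9 mix (Aroclor 1254-induced, with NADP and glucose-6-phosphate). PhIP was 0.1×10^-7 mol/plate in DMSO; tetrapyrroles were in DMSO at 0.01–2 µmol/plate (bilirubin 0.01–0.75). Preincubation 25 min at 37 °C with shaking, then top agar on minimal glucose plates for 48 h at 37 °C. His+ revertants counted manually after microscopic lawn check. Triplicate plates, repeated independently.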

Salmonella typhimurium [4] = assay: Mutagenic activity in Salmonella typhimurium TA98 mutagenesis preincubated at 0.5 umol/plate for 25 mins by Ames test in presence of S9 liver homogenate relative to aflatoxin B1; type: toxicity, organism-based, Liver S9 fraction; conditions: salmonella enterica subsp. enterica serovar typhimurium

CC[C@H]1[C@H](Cc2[nH]c(/C=C3\N=C(C[C@@H]4NC(=O)[C@H](CC)[C@H]4C)C(C)=C3CCC(=O)O)c(CCC(=O)O)c2C)NC(=O)[C@@H]1C
Activity (Salmonella typhimurium [1]): Active
inhibition (Salmonella typhimurium [2]): 57%

C=CC1=C(C)/C(=C/C2=NC(=C\c3[nH]c(/C=C4\NC(=O)C(C)=C4C=C)c(C)c3CCC(=O)O)/C(CCC(=O)O)=C2C)NC1=O [BILIVERDIN]
Activity (Salmonella typhimurium [3]): Active
Activity (Salmonella typhimurium [1]): Active
inhibition (Salmonella typhimurium [2]): 78%
Activity (Salmonella typhimurium [4]): 363%

C=CC1=C(C)/C(=C/c2[nH]c(Cc3[nH]c(/C=C4\NC(=O)C(C)=C4C=C)c(C)c3CCC(=O)O)c(CCC(=O)O)c2C)NC1=O [BILIRUBIN]
inhibition (Salmonella typhimurium [2]): 82%
Activity (Salmonella typhimurium [4]): 352%

C=CC1=C(C)/C(=C/c2[nH]c(Cc3[nH]c(/C=C4\NC(=O)C(C)=C4C=C)c(C)c3CCC(=O)NCCS(=O)(=O)O)c(CCC(=O)NCCS(=O)(=O)O)c2C)NC1=O [BILIRUBIN DITAURATE]
inhibition (Salmonella typhimurium [2]): 64%
Activity (Salmonella typhimurium [4]): 268%

C=CC1=C(C)c2cc3[nH]c(cc4nc(cc5[nH]c(cc1n2)c(C)c5CCC(=O)O)C(CCC(=O)O)=C4C)c(C)c3C=C
inhibition (Salmonella typhimurium [2]): 97%

C=CC1=C(C)/C(=C/C2=NC(=C\c3[nH]c(/C=C4/NC(=O)C(C)=C4C=C)c(C)c3CCC(=O)OC)/C(CCC(=O)OC)=C2C)NC1=O
Activity (Salmonella typhimurium [3]): Active
Activity (Salmonella typhimurium [1]): Active
inhibition (Salmonella typhimurium [2]): 55%

C=CC1=C(C)/C(=C\c2[nH]c(Cc3[nH]c(/C=C4/NC(=O)C(C)=C4C=C)c(C)c3CCC(=O)OC)c(CCC(=O)OC)c2C)NC1=O
inhibition (Salmonella typhimurium [2]): 68%

CCC1=C(C)[C@H](CC2=N/C(=C\c3[nH]c(C[C@@H]4N=C(O)C(C)=C4CC)c(C)c3CCC(=O)O)C(CCC(=O)O)=C2C)N=C1O
Activity (Salmonella typhimurium [1]): Active
inhibition (Salmonella typhimurium [2]): 48%
